Laboratory results from ChEMBL document CHEMBL2407084, “Novel imino sugar α-glucosidase inhibitors as antiviral compounds” (Bioorg Med Chem, 2013).
The source made the active and inactive calls. No cut-off for these calls is given here.

How the values were obtained:
[1] = system: Bovine viral diarrhea virus 1; assay: Antiviral activity against Bovine viral diarrhea virus infected in MDBK cells assessed as reduction in viral RNA level at 50 uM after 24 hrs by RT-PCR analysis; assay type: functional, organism-based
Outline: (§1)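 MDBK cells (1.75 10^6/well) infected with BVDV at MOI 1, then incubated with imino sugar for 24 h. Medium was clarified by centrifugation and viral RNA purified, then DNase-treated. SYBR green real-time RT-PCR used primers amplifying a 334-bp NS2 segment, 35 cycles. Copies were calibrated against a standard curve of serially diluted BVDV stock.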

MDBK [2] = assay: Inhibition of endoplasmic reticulum alpha-glucosidase 1 in MDBK cells assessed as accumulation of triglucosylated Man5GlcNAc1 after 24 hrs by NP-HPLC analysis; assay type: cell-based; details: Bos taurus
Outline: (§2)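 Uninfected MDBK cells (1 10^6/well) were grown with a range of imino sugar concentrations for 24 h at 37 °C. Free oligosaccharides were extracted, labelled with 2-anthranilic acid, and purified on amide and ConA-Sepharose columns. They were separated by NP-HPLC. Peak areas of tri-glucosylated (glucosidase I) or mono-glucosylated (glucosidase II) Man5GlcNAc1 were expressed relative to Man4GlcNAc1. Mean and SD.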

MDBK [3] = assay: Inhibition of endoplasmic reticulum alpha-glucosidase 2 in MDBK cells assessed as accumulation of monoglucosylated Man5GlcNAc1 after 24 hrs by NP-HPLC analysis; assay type: cell-based; details: Bos taurus; outline: as §2
[4] = Cytotoxicity against MDBK cells after 72 hrs by MTS assay; assay type: cell-based, Bos taurus; details: cattle
Outline: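 MDBK cells (5 10^3/well) were plated for 24 h, then given fresh medium with a range of imino sugar concentrations for 72 h. MTS–phenazine methosulfate (20:1) was added for 1 h and absorbance read at 490 nm. Triplicates. CC50 is the concentration giving A490 at 50% of untreated controls.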

[5] = system: Bovine viral diarrhea virus 1; assay: Antiviral activity against Bovine viral diarrhea virus infected in MDBK cells assessed as reduction in viral infectivity at 50 uM treated for 24 hrs followed by compound washout followed by serially diluted compound treatment measured after 24 hrs by fluorescence microscopic analysis; assay type: functional, organism-based
Outline: (§3)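 Supernatant from BVDV-infected MDBK cells (MOI 1, 24 h with compound) was clarified, and fivefold serial dilutions infected naive MDBK cells for 24 h. Cells were fixed in 4% paraformaldehyde, blocked in milk, permeabilised with Triton X-100, and probed with MAb103/105 against NS2/3 then FITC anti-mouse. DAPI counterstain. Foci counted by fluorescence microscopy to give FFU/ml relative to untreated control; three experiments, mean and SD.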

MDBK [6] = assay: Inhibition of endoplasmic reticulum alpha-glucosidase 1 in MDBK cells assessed as accumulation of triglucosylated Man5GlcNAc1 after 24 hrs by NP-HPLC analysis relative to Man4GlcNAc1 level; assay type: cell-based; details: Bos taurus; outline: as §2
MDBK [7] = assay: Inhibition of endoplasmic reticulum alpha-glucosidase 2 in MDBK cells assessed as accumulation of monoglucosylated Man5GlcNAc1 after 24 hrs by NP-HPLC analysis relative to Man4GlcNAc1 level; assay type: cell-based; details: Bos taurus; outline: as §2
[8] = system: Bovine viral diarrhea virus 1; assay: Antiviral activity against Bovine viral diarrhea virus infected in MDBK cells assessed as reduction in viral RNA level at 10 uM after 24 hrs by RT-PCR analysis; assay type: functional, organism-based; outline: as §1
MDBK [9] = assay: Inhibition of BVDV endoplasmic reticulum alpha-glucosidase 1 infected in MDBK cells assessed as increase in E2 protein glucosylation at 100 uM after 24 hrs by Western blotting analysis; assay type: cell-based; details: Bovine viral diarrhea virus 1
[10] = system: Bovine viral diarrhea virus 1; assay: Antiviral activity against Bovine viral diarrhea virus infected in MDBK cells assessed as reduction in viral infectivity at 10 uM treated for 24 hrs followed by compound washout followed by serially diluted compound treatment measured after 24 hrs by fluorescence microscopic analysis; assay type: functional, organism-based; outline: as §3
MDBK [11] = assay: Inhibition of BVDV endoplasmic reticulum alpha-glucosidase 2 infected in MDBK cells assessed as increase in E2 protein glucosylation at 100 uM after 24 hrs by Western blotting analysis; assay type: cell-based; details: Bovine viral diarrhea virus 1

Structure (SMILES) | Activity [1] | INH (MDBK [2]) [µM] | Concentration giving inhibition (MDBK [3]) [µM] | CC50 at 72 h [4] [µM] | Activity [5] | fold change (FC) (MDBK [6]) | fold change (FC) (MDBK [7]) | Activity [8] | glucosidase I inhibition (active/not active) (MDBK [9]) | Activity [10] | activity call (active / not active) (MDBK [11]) | inhibition (MDBK [2]) | inhibition (MDBK [3])
OC[C@@H]1[C@@H](O)[C@H](O)[C@@H](O)CN1CCCCc1cn(CC23CC4CC(CC(C4)C2)C3)nn1 | Active | 100 | 50 | > 250 | Active | 1.44 | 5.2 | inactive | – | – | – | – | –
OC[C@@H]1[C@@H](O)[C@H](O)[C@@H](O)CN1CCCCCCCCCCn1cc(COCC23CC4CC(CC(C4)C2)C3)nn1 | – | 10 | 5 | 29.2 | – | 0.26 | 5.8 | Active | inactive | Active | inactive | – | –
OC[C@@H]1[C@@H](O)[C@H](O)[C@@H](O)CN1CCCCCCn1cc(COCC23CC4CC(CC(C4)C2)C3)nn1 | – | 100 | 10 | 205 | – | 11.4 | 8.3 | – | Active | Active | Active | – | –
OC[C@@H]1[C@@H](O)[C@H](O)[C@@H](O)CN1Cc1cn(CC23CC4CC(CC(C4)C2)C3)nn1 | – | 100 | 100 | > 250 | Active | 0.54 | 3 | inactive | – | – | – | – | –
OC[C@@H]1[C@@H](O)[C@H](O)[C@@H](O)CN1CCCCCCCCn1cc(COCC23CC4CC(CC(C4)C2)C3)nn1 | – | 25 | 10 | 51.7 | – | 2 | 5.4 | Active | – | Active | – | – | –
OC[C@@H]1[C@@H](O)[C@H](O)[C@@H](O)CN1CCCCn1cc(COCC23CC4CC(CC(C4)C2)C3)nn1 | – | 100 | 100 | > 250 | – | 1.52 | 6 | Active | inactive | Active | inactive | – | –
OC[C@@H]1[C@@H](O)[C@H](O)[C@@H](O)CN1CCc1cn(CC23CC4CC(CC(C4)C2)C3)nn1 | Active | 100 | 100 | > 250 | Active | 0.82 | 5.1 | inactive | – | – | – | – | –
OC[C@@H]1[C@H](O)[C@H](O)[C@@H](O)CN1CCCCn1cc(COCC23CC4CC(CC(C4)C2)C3)nn1 | – | – | – | > 250 | Active | – | – | – | inactive | Active | inactive | inactive | inactive
